Measured values as given in ChEMBL document CHEMBL1135836, “Cyclodextrin-derived host molecules as reversal agents for the neuromuscular blocker rocuronium bromide: synthesis and structure-activity relationships” (J Med Chem, 2002).
Blank lines part the entries; values can stand above or below the compound they belong to.

Tests used:
Assay type in all cases: functional
[1] = species on record: Mus musculus; assay: In vitro reversal activity versus ~90% block by rocuronium in isolated mouse hemidiaphragm, expressed as effective conc.
[2] = tested on: Cavia porcellus; assay: In vivo reversal activity versus ~90% block by rocuronium in guinea pig, expressed as % maximum reversal at 1018 umol/kg conc.
Summary of the method: (§1)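 Male Dunkin-Hartley guinea pigs (600-900 g), anaesthetized ip with pentobarbitone 10 mg/kg plus urethane 1000 mg/kg, tracheotomized and ventilated. Continuous iv rocuronium infusion (~10 nmol kg-1 min-1) was raised to a steady 85-90% block. Increasing iv doses of agent were given cumulatively. ED50 = 50% recovery versus preblock twitch, by regression. Mean ± SEM of at least two experiments, or one.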

[3] = tested on: Cavia porcellus; assay: In vivo reversal activity versus ~90% block by rocuronium in guinea pig; summary of the method: as §1
[4] = species on record: Mus musculus; assay: In vitro reversal activity versus ~90% block by rocuronium in isolated mouse hemidiaphragm, expressed as % of maximum reversal at a conc. of 360 uM
[5] = species on record: Mus musculus; assay: In vitro reversal activity versus ~90% block by rocuronium in isolated mouse hemidiaphragm, expressed as % of maximum reversal at 7.2 uM conc.
[6] = tested on: Cavia porcellus; assay: In vivo reversal activity versus ~90% block by rocuronium in guinea pig, expressed as % of maximum reversal at 1.7 umol/kg conc.; summary of the method: as §1
[7] = species on record: Mus musculus; assay: In vitro reversal activity versus ~90% block by rocuronium in isolated mouse hemidiaphragm, expressed as % of maximum reversal at 144 uM conc.
[8] = tested on: Cavia porcellus; assay: In vivo reversal activity versus ~90% block by rocuronium in guinea pig, expressed as % of maximum reversal at 47umol/kg conc.
Summary of the method: (§2)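 Male Dunkin-Hartley guinea pigs (600-900 g) anaesthetized ip with pentobarbitone 10 mg/kg plus urethane 1000 mg/kg, tracheotomized and artificially ventilated. Continuous iv rocuronium bromide infusion (~10 nmol kg-1 min-1) raised until steady-state twitch block of 85-90%. Increasing single iv doses of reversal agent given by a separate catheter. Max reversal is peak twitch recovery versus preblock height at highest dose tested; means ± SEM, n ≥ 2 or single experiment.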

[9] = tested on: Cavia porcellus; assay: In vivo reversal activity versus ~90% block by rocuronium in guinea pig, expressed as % of maximum reversal at 33.1 umol/kg conc.; summary of the method: as §2
[10] = species on record: Mus musculus; assay: In vitro reversal activity versus ~90% block by rocuronium in isolated mouse hemidiaphragm, expressed as % of maximum reversal at 10.8uM conc.
[11] = tested on: Cavia porcellus; assay: In vivo reversal activity versus ~90% block by rocuronium in guinea pig, expressed as % of maximum reversal at 8 umol/kg conc.; summary of the method: as §2
[12] = species on record: Mus musculus; assay: In vitro reversal activity versus ~90% block by rocuronium in isolated mouse hemidiaphragm, expressed as % of maximum reversal at 180 uM conc.
[13] = species on record: Mus musculus; assay: In vitro reversal activity versus ~90% block by rocuronium in isolated mouse hemidiaphragm, expressed as % of maximum reversal at 252 uM conc.
[14] = tested on: Cavia porcellus; assay: In vivo reversal activity versus ~90% block by rocuronium in guinea pig, expressed as % of maximum reversal at 11 umol/kg conc.; summary of the method: as §1
[15] = species on record: Mus musculus; assay: In vitro reversal activity versus ~90% block by rocuronium in isolated mouse hemidiaphragm, expressed as % of maximum reversal at 3.6 uM conc.
[16] = tested on: Cavia porcellus; assay: In vivo reversal activity versus ~90% block by rocuronium in guinea pig, expressed as % of maximum reversal at 1.2 umol/kg conc.; summary of the method: as §1
[17] = tested on: Cavia porcellus; assay: In vivo reversal activity versus ~90% block by rocuronium in guinea pig, expressed as % of maximum reversal at 2.1 umol/kg conc.; summary of the method: as §2
[18] = species on record: Mus musculus; assay: In vitro reversal activity versus ~90% block by rocuronium in isolated mouse hemidiaphragm, expressed as % of maximum reversal at 16.2 uM conc.
[19] = tested on: Cavia porcellus; assay: In vivo reversal activity versus ~90% block by rocuronium in guinea pig, expressed as % of maximum reversal at 2.8 umol/kg conc.; summary of the method: as §2
[20] = tested on: Felis catus; assay: Percent of maximum change of decrease in HR (bpm) by vagal stimulation in anesthetized cat (dosed with standard combination of neostigmin (24.3 umol/kg) + atropine 15 umol/kg)
[21] = tested on: Felis catus; assay: Percent increase in contraction of nictitating membrane in anesthetized cat (dosed with standard combination of neostigmin (24.3 umol/kg) + atropine 15 umol/kg)
[22] = tested on: Felis catus; assay: Percent of maximum change of HR in anesthetized cat (dosed with standard combination of neostigmin (24.3 umol/kg) + atropine 15 umol/kg)
[23] = tested on: Felis catus; assay: Percent of maximum change in BP in anesthetized cat (dosed with standard combination of neostigmin (24.3 umol/kg) + atropine 15 umol/kg)
[24] = tested on: Cavia porcellus; assay: In vivo reversal activity versus ~90% block by rocuronium in guinea pig, expressed as % of maximum reversal at 9.6 […] conc.; summary of the method: as §2

EC50 [1]: > 360 µM
Compound: OCC1O[C@@H]2O[C@@H]3C(CO)O[C@H](O[C@@H]4C(CO)O[C@H](O[C@@H]5C(CO)O[C@H](O[C@@H]6C(CO)O[C@H](O[C@@H]7C(CO)O[C@H](O[C@H]1C(O)C2O)C(O)C7O)C(O)C6O)C(O)C5O)C(O)C4O)C(O)C3O (some centres undefined)
Max reversal [2]: 6.4% | ED50 [3]: 1580 µmol/kg | Max reversal [4]: 9.7%

EC50 [1]: 34.6 µM
Compound: OCC1O[C@@H]2O[C@@H]3C(CO)O[C@H](O[C@@H]4C(CO)O[C@H](O[C@@H]5C(CO)O[C@H](O[C@@H]6C(CO)O[C@H](O[C@@H]7C(CO)O[C@H](O[C@@H]8C(CO)O[C@H](O[C@@H]9C(CO)O[C@H](O[C@H]1C(O)C2O)C(O)C9O)C(O)C8O)C(O)C7O)C(O)C6O)C(O)C5O)C(O)C4O)C(O)C3O (some centres undefined)
Max reversal [7]: 94.1% | Max reversal [8]: 104.7% | ED50 [3]: 4 µmol/kg

EC50 [1]: 50.3 µM
Compound: O=C([O-])c1ccc(SCC2O[C@@H]3O[C@@H]4C(CO)O[C@H](O[C@@H]5C(CO)O[C@H](O[C@@H]6C(CO)O[C@H](O[C@@H]7C(CO)O[C@H](O[C@@H]8C(CO)O[C@H](O[C@@H]9C(CO)O[C@H](O[C@@H]%10C(CO)O[C@H](O[C@H]2C(O)C3O)C(O)C%10O)C(O)C9O)C(O)C8O)C(O)C7O)C(O)C6O)C(O)C5O)C(O)C4O)cc1.[Na+] (some centres undefined)
Max reversal [11]: 102.4% | Max reversal [12]: 94.7% | ED50 [3]: 0.94 µmol/kg

EC50 [1]: 97.6 µM
Compound: O=C([O-])c1ccccc1SCC1O[C@@H]2O[C@@H]3C(CO)O[C@H](O[C@@H]4C(CO)O[C@H](O[C@@H]5C(CO)O[C@H](O[C@@H]6C(CO)O[C@H](O[C@@H]7C(CO)O[C@H](O[C@@H]8C(CO)O[C@H](O[C@@H]9C(CO)O[C@H](O[C@H]1C(O)C2O)C(O)C9O)C(O)C8O)C(O)C7O)C(O)C6O)C(O)C5O)C(O)C4O)C(O)C3O.[Na+] (some centres undefined)
Max reversal [13]: 86.3% | ED50 [3]: 1.3 µmol/kg | Max reversal [14]: 93%

EC50 [1]: 9.1 µM
Compound: O=C(O)CCOCCSCC1O[C@@H]2O[C@@H]3C(CSCCOCCO)O[C@H](O[C@@H]4C(CSCCOCCO)O[C@H](O[C@@H]5C(CSCCOCCO)O[C@H](O[C@@H]6C(CSCCOCCO)O[C@H](O[C@@H]7C(CSCCOCCO)O[C@H](O[C@@H]8C(CSCCOCCO)O[C@H](O[C@@H]9C(CSCCOCCO)O[C@H](O[C@H]1C(O)C2O)C(O)C9O)C(O)C8O)C(O)C7O)C(O)C6O)C(O)C5O)C(O)C4O)C(O)C3O (some centres undefined)
Max reversal [17]: 92.2% | Max reversal [18]: 66.1% | ED50 [3]: 0.47 µmol/kg

EC50 [1]: 6.5 µM
Compound: O=C([O-])CSCC1O[C@@H]2O[C@@H]3C(CSCC(=O)[O-])O[C@H](O[C@@H]4C(CSCC(=O)[O-])O[C@H](O[C@@H]5C(CSCC(=O)[O-])O[C@@H](O[C@@H]6C(CSCC(=O)[O-])O[C@H](O[C@@H]7C(CSCC(=O)[O-])O[C@H](O[C@@H]8C(CSCC(=O)[O-])O[C@H](O[C@H]1C(O)C2O)C(O)C8O)C(O)C7O)C(O)C6O)C(O)C5O)C(O)C4O)C(O)C3O.[Na+].[Na+].[Na+].[Na+].[Na+].[Na+].[Na+] (some centres undefined)
Max reversal [24]: 89.6% | Max reversal [18]: 97.3% | ED50 [3]: 0.93 µmol/kg

Further lines, the compound ahead of its results:

Compound: O=S(=O)([O-])CSCC1O[C@@H]2O[C@@H]3C(CSCS(=O)(=O)[O-])O[C@H](O[C@@H]4C(CSCS(=O)(=O)[O-])O[C@H](O[C@@H]5C(CSCS(=O)(=O)[O-])O[C@H](O[C@@H]6C(CSCS(=O)(=O)[O-])O[C@H](O[C@@H]7C(CSCS(=O)(=O)[O-])O[C@H](O[C@@H]8C(CSCS(=O)(=O)[O-])O[C@H](O[C@@H]9C(CSCS(=O)(=O)[O-])O[C@H](O[C@H]1C(O)C2O)C(O)C9O)C(O)C8O)C(O)C7O)C(O)C6O)C(O)C5O)C(O)C4O)C(O)C3O.[Na+].[Na+].[Na+].[Na+].[Na+].[Na+].[Na+].[Na+] (some centres undefined)
EC50 [1]: 0.36 µM | Max reversal [5]: 101.4% | ED50 [3]: 0.06 µmol/kg | Max reversal [6]: 106.5%

Compound: NC(=O)CCCSCC1O[C@@H]2O[C@@H]3C(CSCCCC(N)=O)O[C@H](O[C@@H]4C(CSCCCC(N)=O)O[C@H](O[C@@H]5C(CSCCCC(N)=O)O[C@H](O[C@@H]6C(CSCCCC(N)=O)O[C@H](O[C@@H]7C(CSCCCC(N)=O)O[C@H](O[C@@H]8C(CSCCCC(N)=O)O[C@H](O[C@@H]9C(CSCCCC(N)=O)O[C@H](O[C@H]1C(O)C2O)C(O)C9O)C(O)C8O)C(O)C7O)C(O)C6O)C(O)C5O)C(O)C4O)C(O)C3O (some centres undefined)
EC50 [1]: 5 µM | Max reversal [9]: 94.2% | ED50 [3]: 0.58 µmol/kg | Max reversal [10]: 85.4%

Compound: OC1C(O)[C@@H]2O[C@H]3OC(CSCCCc4nn[n-]n4)[C@@H](O[C@H]4OC(CSCCCc5nn[n-]n5)[C@@H](O[C@H]5OC(CSCCCc6nn[n-]n6)[C@@H](O[C@H]6OC(CSCCCc7nn[n-]n7)[C@@H](O[C@H]7OC(CSCCCc8nn[n-]n8)[C@@H](O[C@H]8OC(CSCCCc9nn[n-]n9)[C@@H](O[C@H]9OC(CSCCCc%10nn[n-]n%10)[C@@H](O[C@H]1OC2CSCCCc1nn[n-]n1)C(O)C9O)C(O)C8O)C(O)C7O)C(O)C6O)C(O)C5O)C(O)C4O)C(O)C3O.[Na+].[Na+].[Na+].[Na+].[Na+].[Na+].[Na+].[Na+] (some centres undefined)
EC50 [1]: 0.6 µM | Max reversal [15]: 89.9% | Max reversal [16]: 109% | ED50 [3]: 0.22 µmol/kg

Compound: O=C([O-])CCc1ccc(SCC2O[C@@H]3O[C@@H]4C(CSc5ccc(CCC(=O)[O-])cc5)O[C@H](O[C@@H]5C(CSc6ccc(CCC(=O)[O-])cc6)O[C@H](O[C@@H]6C(CSc7ccc(CCC(=O)[O-])cc7)O[C@H](O[C@@H]7C(CSc8ccc(CCC(=O)[O-])cc8)O[C@H](O[C@@H]8C(CSc9ccc(CCC(=O)[O-])cc9)O[C@H](O[C@@H]9C(CSc%10ccc(CCC(=O)[O-])cc%10)O[C@H](O[C@@H]%10C(CSc%11ccc(CCC(=O)[O-])cc%11)O[C@H](O[C@H]2C(O)C3O)C(O)C%10O)C(O)C9O)C(O)C8O)C(O)C7O)C(O)C6O)C(O)C5O)C(O)C4O)cc1.[Na+].[Na+].[Na+].[Na+].[Na+].[Na+].[Na+].[Na+] (some centres undefined)
EC50 [1]: 3 µM | Max reversal [5]: 95.4% | Max reversal [19]: 94.3% | ED50 [3]: 1.01 µmol/kg

Compound: CN(C)C(=O)Oc1cccc([N+](C)(C)C)c1.CN1[C@@H]2CC[C@H]1C[C@H](OC(=O)C(CO)c1ccccc1)C2.[Br-] (some centres undefined)
Decrease [20]: -64.8% | Increase [21]: -7.2% | HR [22]: -7.1 beats min-1 | BP [23]: 17.7 mmHg
